The values below come from ChEMBL document CHEMBL4308880, “Novel monoamine oxidase inhibitors based on the privileged 2-imidazoline molecular framework” (Bioorg Med Chem Lett, 2019).

For one series, the species on record is Homo sapiens. The experiment in a line: Selectivity index, ratio of IC50 for recombinant human MAOA expressed in insect cell microsomes to IC50 for recombinant human MAOB expressed in insect cell microsomes.
For series [1], the target named is T1, Amine oxidase [flavin-containing] B (Homo sapiens, UniProt P27338).
T1 sequence (P27338 whole entry): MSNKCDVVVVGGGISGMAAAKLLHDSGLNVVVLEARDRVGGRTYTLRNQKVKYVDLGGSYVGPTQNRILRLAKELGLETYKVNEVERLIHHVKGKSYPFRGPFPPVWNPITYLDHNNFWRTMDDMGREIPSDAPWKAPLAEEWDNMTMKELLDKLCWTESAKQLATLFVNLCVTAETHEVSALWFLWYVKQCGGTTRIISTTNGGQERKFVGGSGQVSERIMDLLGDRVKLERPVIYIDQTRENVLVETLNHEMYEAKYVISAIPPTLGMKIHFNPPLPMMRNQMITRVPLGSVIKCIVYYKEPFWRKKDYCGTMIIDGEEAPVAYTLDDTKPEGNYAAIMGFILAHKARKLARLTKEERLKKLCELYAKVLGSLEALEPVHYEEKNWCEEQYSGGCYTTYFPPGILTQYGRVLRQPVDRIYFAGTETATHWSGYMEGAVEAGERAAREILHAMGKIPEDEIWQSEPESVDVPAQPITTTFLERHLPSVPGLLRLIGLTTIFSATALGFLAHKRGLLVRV
The series can be described thus: Inhibition of recombinant human MAOB expressed in insect cell microsomes using kynuramine as substrate preincubated with substrate for 30 mins followed by enzyme addition and measured after 20 mins by fluorescence spectrophotometry. In outline: (§1)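 Recombinant human enzyme; kynuramine as substrate for both isoforms. 4-Hydroxyquinoline product read by fluorescence spectrophotometry after alkalization. Rates measured without and with inhibitor at 0.0003–100 µM. IC50 estimated from sigmoidal plots of rate versus log inhibitor concentration. Reported as mean ± standard deviation of triplicate experiments.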

The target of series [2] is T2, Amine oxidase [flavin-containing] A (Homo sapiens, UniProt P21397).
T2 sequence (P21397 whole entry): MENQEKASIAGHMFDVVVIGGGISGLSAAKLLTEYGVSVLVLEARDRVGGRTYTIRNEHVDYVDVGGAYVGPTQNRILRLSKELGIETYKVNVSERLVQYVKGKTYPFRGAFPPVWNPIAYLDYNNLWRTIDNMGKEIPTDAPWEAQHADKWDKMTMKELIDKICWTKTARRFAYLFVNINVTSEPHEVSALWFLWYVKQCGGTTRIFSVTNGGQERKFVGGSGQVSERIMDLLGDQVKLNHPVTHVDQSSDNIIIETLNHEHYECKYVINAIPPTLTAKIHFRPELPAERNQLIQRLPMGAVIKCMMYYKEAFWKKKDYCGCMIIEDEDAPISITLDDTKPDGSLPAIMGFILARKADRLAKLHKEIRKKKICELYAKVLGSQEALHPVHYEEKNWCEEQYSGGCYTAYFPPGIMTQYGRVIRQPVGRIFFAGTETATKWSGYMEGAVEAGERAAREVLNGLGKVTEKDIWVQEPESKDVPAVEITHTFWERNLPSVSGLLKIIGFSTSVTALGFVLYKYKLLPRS
The series can be described thus: Inhibition of recombinant human MAOA expressed in insect cell microsomes using kynuramine as substrate preincubated with substrate for 30 mins followed by enzyme addition and measured after 20 mins by fluorescence spectrophotometry. In outline:
as §1

The target in series [3] is T1, Amine oxidase [flavin-containing] B. The series can be described thus: Inhibition of recombinant human MAO-B expressed in insect cell microsomes assessed as residual activity using kynuramine as substrate at 4 times IC50 concentration preincubated for 15 mins measured after 20 mins by fluorescence spectroscopy relative to control. A digest of the protocol: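 Enzyme mixed with inhibitor at 4 × IC50 and incubated 15 min, with no dialysis. Residual activity read with kynuramine by 4-hydroxyquinoline fluorescence and expressed against the dialyzed no-inhibitor control.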

For series [4] the target is unchanged. The series can be described thus: Competitive inhibition of human MAOB expressed in insect cell microsomes using varying levels of kynuramine as substrate measured after 20 mins by Lineweaver-burk plot analysis. A digest of the protocol:
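Activity recorded at 8 kynuramine concentrations (15–250 µM). Runs done without inhibitor and with five inhibitor levels (¼, ½, ¾, 1 and 1¼ × IC50). Mode of inhibition assigned from Lineweaver-Burk plots.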

Series [5] shares this target. The experiment in a line: Reversible inhibition of recombinant human MAO-B expressed in insect cell microsomes assessed as residual activity using kynuramine as substrate at 4 times IC50 concentration preincubated for 15 mins with subsequent dialysis for 24 hrs followed by substrate addition measured after 20 mins by fluorescence spectroscopy relative to control. A digest of the protocol:
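Enzyme preincubated 15 min with inhibitor at 4 × IC50, then dialyzed 24 h. Samples then diluted twofold to 2 × IC50. Kynuramine added and reactions run 20 min. 4-Hydroxyquinoline quantified by fluorescence spectrophotometry. Controls: dialysis with no inhibitor (set as 100%) and dialysis with the irreversible inhibitor (R)-deprenyl.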

In series [6] the target is T2, Amine oxidase [flavin-containing] A. The series can be described thus: Competitive inhibition of human MAOA using p-trifluoromethyl benzylamine as substrate preincubated with substrate for 5 mins followed by enzyme addition by fluorimetric horseradish peroxidase-Amplex Red-coupled assay.

What is called IC50 is the concentration that gives 50% inhibition. By Ki is commonly meant a measure of affinity in units of concentration, obtained from inhibition or displacement. A higher Ki goes with lower affinity.

In the case of `FC(F)(F)c1cnc2c(c1)Oc1ccccc1C1=NCCN12`, the Ratio IC50 in the series filed under Homo sapiens is under 0.32. In addition, the half-maximal inhibitory concentration (IC50) in series [1] is over 100 µM; in series [2], 32 µM.
Take `Cc1ccc(-c2nc(-c3ccc(C4=NCCN4)cc3)no2)cc1`: the Ratio IC50 in the series filed under Homo sapiens is 32. Further, the concentration for half-maximal inhibition (IC50) is 0.071 µM in series [1] and 2.31 µM in series [2]. The values for the Activity in series [3] and in series [5] were 36% and 66%, respectively. In addition, the Ki in series [4] was determined as 0.038 µM.
In the case of `COc1ccc(C2=NCCN2)cc1Cn1ccnc1C`, the concentration for half-maximal inhibition (IC50) in series [1] and in series [2] was over 100 µM in each case.
As to `c1ccc2c(c1)Oc1nccnc1N1CCN=C21`, the IC50 in series [1] and in series [2] was over 100 µM in each case.
Regarding `c1ccc(Oc2ccc(-c3noc(-c4ccc(C5=NCCN5)cc4)n3)cc2)cc1`, the Ratio IC50 in the series filed under Homo sapiens worked out at 2. The IC50 in series [1] is 1.37 µM; in series [2] it was 2.77 µM.
The matching figures for `CC(C)(C)c1ccc(-c2noc(-c3ccc(C4=NCCN4)cc3)n2)cc1`: 1.8, 0.411 µM and 0.751 µM.
Regarding `c1ccc(-c2ccc(-c3noc(-c4ccc(C5=NCCN5)cc4)n3)cc2)cc1`, in the series listed under Homo sapiens, the Ratio IC50 is over 2.1. Besides, the IC50 in series [1] was 47.6 µM; in series [2], over 100 µM.
Compound `c1ccc2oc(C3=NCCN3)cc2c1` gave a Ki in series [6] of 17 µM.
As for `c1cc(C2=NCCN2)cc(-c2noc(-c3cccs3)n2)c1`, the Ratio IC50 in the series filed under Homo sapiens stood at 83. Moreover, the half-maximal inhibitory concentration (IC50) in series [1] turned out to be 1.06 µM; in series [2], 88.3 µM.
Take `CC1CN=C(c2ccc(-c3noc(-c4ccc(Cl)c(Cl)c4)n3)cc2)N1` (centres undefined): the Ratio IC50 in the series filed under Homo sapiens was 91. Further, the half-maximal inhibitory concentration (IC50) in series [1] was found to be 0.16 µM; in series [2] it was 14.7 µM.
Regarding `Clc1ccccc1-c1noc(-c2ccc(C3=NCCN3)cc2)n1`, the Ratio IC50 in the series filed under Homo sapiens came to 570. Also, the 50% inhibitory concentration (IC50) in series [1] stood at 0.03 µM; in series [2] it was 17.1 µM.
Consider `Clc1cccc(-c2nc(-c3cccc(C4=NCCN4)c3)no2)c1`, for which the Ratio IC50 in the series filed under Homo sapiens was found to be 46. In addition, the results for the half-maximal inhibitory concentration (IC50) in series [1] and in series [2] were 0.03 µM and 1.39 µM, respectively.
The matching figures for `c1csc(-c2noc(-c3ccc(C4=NCCN4)cc3)n2)c1`: 1.7, 0.89 µM and 1.57 µM.
Taken in the same sequence, the figures for `Cc1ccc(Cc2noc(-c3ccc(C4=NCCN4)cc3)n2)cc1` were 15, 3.64 µM and 55.5 µM.
As to `N#Cc1cccc(C2=NCCN2)c1`, the Ratio IC50 in the series filed under Homo sapiens is 78. The 50% inhibitory concentration (IC50) is 1.87 µM in series [1] and 147 µM in series [2].
With `N#Cc1ccc(C2=NCCN2c2ccc(C(F)(F)F)cn2)cc1`, in the series listed under Homo sapiens, the Ratio IC50 is over 2.4. Moreover, the results for the IC50 in series [1] and in series [2] were 41.8 µM and over 100 µM, respectively.
Taken in the same sequence, the figures for `Clc1ccc(-c2noc(-c3ccc(C4=NCCN4)cc3)n2)cc1Cl` were 92, 0.012 µM and 1.11 µM.
Taken in the same sequence, the figures for `c1ccc(OCc2noc(-c3ccc(C4=NCCN4)cc3)n2)cc1` were over 10, 9.98 µM and over 100 µM.
As to `Cc1ccc(-c2noc(-c3ccc(C4=NCC(C)N4)cc3)n2)s1` (centres undefined), in the series filed under Homo sapiens, the Ratio IC50 amounted to 82. Also, the figures for the IC50 in series [1] and in series [2] were 0.3 µM and 24.7 µM, respectively.
Taken in the same sequence, the figures for `N#Cc1ccc(C2=NCCN2c2cnccn2)cc1` were over 5.8, 17.2 µM and over 100 µM.
On to `Cn1ncc2c(c1=O)Oc1ccccc1C1=NCCN12`, for which the concentration for half-maximal inhibition (IC50) in series [1] and in series [2] was over 100 µM each time.
Take `Cc1nn(Cc2nc(-c3cccc(C4=NCCN4)c3)no2)c(=O)c2ccccc12`: the Ratio IC50 in the series filed under Homo sapiens was 2.6. For the same compound, the IC50 worked out at 23.9 µM in series [1] and 62.2 µM in series [2].
As to `Cc1nc(-c2ccc(C3=NCCN3)cc2)no1`, the Ratio IC50 in the series listed under Homo sapiens came out at 1. The figures for the IC50 in series [1] and in series [2] were 39.7 µM and 41.1 µM, respectively.
Consider `CCOc1ccc(-c2n[nH]cc2C2=NCCN2)cc1`, for which the half-maximal inhibitory concentration (IC50) in series [1] and in series [2] was over 100 µM each time.
Regarding `c1ncn(Cc2ccc(-c3noc(-c4ccc(C5=NCCN5)cc4)n3)cc2)n1`, the Ratio IC50 in the series listed under Homo sapiens was 2.7. Besides, the values for the IC50 in series [1] and in series [2] were 9.02 µM and 24.6 µM, respectively.
With `O=c1ccc(-c2ccccc2)nn1Cc1noc(-c2ccc(C3=NCCN3)cc2)n1`, in the series listed under Homo sapiens, the Ratio IC50 is over 164. For the same compound, the IC50 in series [1] is 0.608 µM; in series [2], over 100 µM.
Turning to `COc1cccc(-c2noc(-c3ccc(C4=NCCN4)cc3)n2)c1`, in the series filed under Homo sapiens, the Ratio IC50 worked out at 55. Further, the values for the IC50 in series [1] and in series [2] were 0.216 µM and 12 µM, respectively.
Taken in the same sequence, the figures for `CC(C)c1noc(-c2ccc(C3=NCCN3)cc2)n1` were 97, 0.23 µM and 22.5 µM.
Consider `Cn1ccnc1SCc1ccc(-c2noc(-c3ccc(C4=NCCN4)cc3)n2)cc1`, for which the Ratio IC50 in the series filed under Homo sapiens was 5.4. For the same compound, the IC50 stood at 2.28 µM in series [1] and 12.4 µM in series [2].
Regarding `c1ccc(-n2cc(C3=NCCN3)c(-c3cccs3)n2)cc1`, the Ratio IC50 in the series filed under Homo sapiens was over 5.4. Further, the IC50 in series [1] was 18.4 µM; in series [2], over 100 µM.
Turning to `c1cc(-c2noc(C3CC3)n2)ccc1C1=NCCN1`, in the series filed under Homo sapiens, the Ratio IC50 came out at 1.7. The IC50 was 4.28 µM in series [1] and 7.37 µM in series [2].
Regarding `COc1ccc(-c2noc(-c3ccc(C4=NCCN4)cc3)n2)cc1OC`, the Ratio IC50 in the series listed under Homo sapiens is over 132. Also, the IC50 was 0.756 µM in series [1] and over 100 µM in series [2].
On to `O=c1c2ccccc2cnn1Cc1noc(-c2ccc(C3=NCCN3)cc2)n1`, for which the Ratio IC50 in the series filed under Homo sapiens is over 79. For the same compound, the values for the IC50 in series [1] and in series [2] were 1.26 µM and over 100 µM, respectively.
For the compound `Clc1cccc(-c2noc(-c3ccc(C4=NCCN4)cc3)n2)c1`, the Ratio IC50 in the series listed under Homo sapiens was 85. Moreover, the IC50 in series [1] was found to be 0.064 µM; in series [2], 5.47 µM.
